Test results published in ChEMBL document CHEMBL1123779, “Modifications of primaquine as antimalarials. 4. 5-Alkoxy derivatives of primaquine” (J Med Chem, 1987).

What was measured:
Mus musculus [1] = assay: Suppressive blood schizonticidal antimalarial activity evaluated in the trophozoite-induced Plasmodium berghei infection in mice (Mus musculus) at a dose 10 mg/kg given as no. of cures; format: functional
Summary of the method: (§1)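 Run at the Rane Laboratory with blood-induced P. berghei infections in mice, five animals per group. A cure is a mouse surviving to 60 days postinfection. Deaths before day 6 are recorded separately as toxic deaths. Activity is scored from the increase in mean survival time over untreated controls, and counts as active when treated MST is more than twice control MST.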

Mus musculus [2] = assay: Suppressive blood schizonticidal antimalarial activity evaluated in the trophozoite-induced Plasmodium berghei infection in mice (Mus musculus) at a dose 40 mg/kg given as number of toxic deaths; format: ADME, organism-based; design: dose 40 mg/kg; details: in vivo
Summary of the method: (§2)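 Rane Laboratory mouse test with blood-induced P. berghei infection, five mice per group. Toxic deaths are deaths occurring before the 6th day postinfection.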

Mus musculus [3] = assay: Suppressive blood schizonticidal antimalarial activity evaluated in the trophozoite-induced Plasmodium berghei infection in mice (Mus musculus) at a dose 20 mg/kg given as no. of cures; format: functional; summary of the method: as §1
Plasmodium cynomolgi [4] = assay: Cures in Plasmodium cynomolgi infected Rhesus monkeys (Macaca mulatta) on 0.316 mg/kg/day after 7 days; cured 0 of 1; format: functional
Mus musculus [5] = assay: Suppressive blood schizonticidal antimalarial activity evaluated in the trophozoite-induced Plasmodium berghei infection in mice (Mus musculus) at a dose 160 mg/kg given as no. of toxic deaths; format: functional; summary of the method: as §2
Mus musculus [6] = assay: Suppressive blood schizonticidal antimalarial activity evaluated in the trophozoite-induced Plasmodium berghei infection in mice (Mus musculus) at a dose 5 mg/kg given as no. of cures; format: functional; summary of the method: as §1
Plasmodium berghei [7] = assay: Suppressive blood schizonticidal antimalarial activity evaluated in the trophozoite-induced Plasmodium berghei infection in mice (Mus musculus) at a dose 640 mg/kg given as number of toxic deaths; format: toxicity, organism-based; design: dose 640 mg/kg; details: in vivo; summary of the method: as §2
Plasmodium cynomolgi [8] = assay: Cures in Plasmodium cynomolgi infected Rhesus monkeys (Macaca mulatta) on 1 mg/kg/day after 7 days; cured 2 of 2; format: functional
Plasmodium berghei [9] = assay: Blood schizonticidal activity in trophozoite-induced Plasmodium berghei infected mice (Mus musculus) at 40 mg/kg; numbers cured; format: functional; summary of the method: as §1
Plasmodium cynomolgi [10] = assay: Cures in Plasmodium cynomolgi infected Rhesus monkeys (Macaca mulatta) on 0.1 mg/kg/day after 7 days (x7); cured 0 of 2; format: functional
Mus musculus [11] = assay: Suppressive blood schizonticidal antimalarial activity evaluated in the trophozoite-induced Plasmodium berghei infection in mice (Mus musculus) at a dose 2.5 mg/kg; format: functional
Summary of the method: (§3)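 Run at the Rane Laboratory in mice infected with blood-induced P. berghei, five animals per group. Activity is the increase in mean survival time over untreated infected controls. A compound counts as active when treated-group MST is more than twice the control MST. Cures are mice surviving at 60 days postinfection.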

Plasmodium cynomolgi [12] = assay: Cures in Plasmodium cynomolgi infected Rhesus monkeys (Macaca mulatta) on 1 mg/kg/day after 7 days; cured 1 of 1; format: functional
Plasmodium cynomolgi [13] = assay: Cures in Plasmodium cynomolgi infected Rhesus monkeys (Macaca mulatta) on 0.316 mg/kg/day after 7 days; cures 2 of 2; format: functional
Plasmodium cynomolgi [14] = assay: Cures in Plasmodium cynomolgi infected Rhesus monkeys (Macaca mulatta) on 0.316 mg/kg/day after 7 days; cured 0 of 2; format: functional
Plasmodium cynomolgi [15] = assay: Radical curative antimalarial activity against Plasmodium cynomolgi in Rhesus monkeys (Macaca mulatta) at 1 mg/kg/day over 7 days; cured 1 of 2; format: functional
Plasmodium berghei [16] = assay: Blood schizonticidal antimalarial activity in the trophozoite-induced Plasmodium berghei infection in mice (Mus musculus) at 20 mg/kg; format: functional; design: unit not given beside the values; summary of the method: as §3
Mus musculus [17] = assay: Suppressive blood schizonticidal antimalarial activity evaluated in the trophozoite-induced Plasmodium berghei infection in mice (Mus musculus) at a dose 40 mg/kg; format: functional; design: unit not given beside the values; summary of the method: as §3
Mus musculus [18] = assay: Suppressive blood schizonticidal antimalarial activity evaluated in the trophozoite-induced Plasmodium berghei infection in mice (Mus musculus) at a dose 320 mg/kg given as no. of toxic deaths; format: functional; summary of the method: as §2
Mus musculus [19] = assay: Suppressive blood schizonticidal antimalarial activity evaluated in the trophozoite-induced Plasmodium berghei infection in mice (Mus musculus) at a dose 80 mg/kg; format: functional; design: unit not given beside the values; summary of the method: as §3
Plasmodium cynomolgi [20] = assay: Cures in Plasmodium cynomolgi infected Rhesus monkeys (Macaca mulatta) on 0.1 mg/kg/day after 7 days; cured 0 of 1; format: functional
Plasmodium cynomolgi [21] = assay: Cures in Plasmodium cynomolgi infected Rhesus monkeys (Macaca mulatta) on 10.0 mg/kg/day after 7 days; cured 1 of 1; format: functional
Mus musculus [22] = assay: Suppressive blood schizonticidal antimalarial activity evaluated in the trophozoite-induced Plasmodium berghei infection in mice (Mus musculus) at a dose 80 mg/kg given as no. of cures; format: functional; summary of the method: as §1
Mus musculus [23] = assay: Suppressive blood schizonticidal antimalarial activity evaluated in the trophozoite-induced Plasmodium berghei infection in mice (Mus musculus) at a dose 5 mg/kg; format: functional; design: unit not given beside the values; summary of the method: as §3
Plasmodium cynomolgi [24] = assay: Cures in Plasmodium cynomolgi infected Rhesus monkeys (Macaca mulatta) on 10.0 mg/kg/day after 7 days; format: functional, organism-based
Mus musculus [25] = assay: Suppressive blood schizonticidal antimalarial activity evaluated in the trophozoite-induced Plasmodium berghei infection in mice (Mus musculus) at a dose 10 mg/kg; format: functional; summary of the method: as §3
Plasmodium cynomolgi [26] = assay: Cures in Plasmodium cynomolgi infected Rhesus monkeys (Macaca mulatta) on 1 mg/kg/day after 7 days; cured 0 of 1; format: functional
Mus musculus [27] = assay: Suppressive blood schizonticidal antimalarial activity evaluated in the trophozoite-induced Plasmodium berghei infection in mice (Mus musculus) at a dose 320 mg/kg; format: functional; summary of the method: as §3
Mus musculus [28] = assay: Suppressive blood schizonticidal antimalarial activity evaluated in the trophozoite-induced Plasmodium berghei infection in mice (Mus musculus) at a dose 160 mg/kg; format: functional; summary of the method: as §3
Mus musculus [29] = assay: Suppressive blood schizonticidal antimalarial activity evaluated in the trophozoite-induced Plasmodium berghei infection in mice (Mus musculus) at a dose 640 mg/kg given as no. of cures; format: functional; summary of the method: as §1
Mus musculus [30] = assay: Suppressive blood schizonticidal antimalarial activity evaluated in the trophozoite-induced Plasmodium berghei infection in mice (Mus musculus) at a dose 320 mg/kg given as number of cures; format: functional; summary of the method: as §1
Mus musculus [31] = assay: Suppressive blood schizonticidal antimalarial activity evaluated in the trophozoite-induced Plasmodium berghei infection in mice (Mus musculus) at a dose 160 mg/kg given as no. of cures; format: functional; summary of the method: as §1
Plasmodium cynomolgi [32] = assay: Cures in Plasmodium cynomolgi infected Rhesus monkeys (Macaca mulatta) on 0.1 mg/kg/day after 7 days; cured 1 of 3; format: functional
Mus musculus [33] = assay: Suppressive blood schizonticidal antimalarial activity evaluated in the trophozoite-induced Plasmodium berghei infection in mice (Mus musculus) at a dose 80 mg/kg given as no. of toxic deaths; format: functional; summary of the method: as §2

COCCCCCCOc1c(OC)cc(NC(C)CCCN)c2nccc(C)c12 (stereo not given)
Cures (Mus musculus [1]): 3 | Toxic deaths (Mus musculus [2]): 3 | Cures (Mus musculus [3]): 2 | Cures/no. of animals (Plasmodium cynomolgi [4]): 0 | Toxic deaths (Mus musculus [5]): 5 | Cures (Mus musculus [6]): 1 | Toxic deaths (Plasmodium berghei [7]): 5 | Cures/no. of animals (Plasmodium cynomolgi [8]): 2 | Cures (Plasmodium berghei [9]): 2 | Cures/no. of animals (Plasmodium cynomolgi [10]): 0 | Delta MST (Mus musculus [11]): 6.9

CCCOc1c(OC)cc(NC(C)CCCN)c2nccc(C)c12 (stereo not given)
Cures/no. of animals (Plasmodium cynomolgi [12]): 1 | Cures/no. of animals (Plasmodium cynomolgi [13]): 2 | Cures (Mus musculus [1]): 1 | Toxic deaths (Mus musculus [2]): 3 | Cures (Mus musculus [3]): 3 | Toxic deaths (Mus musculus [5]): 5 | Cures (Mus musculus [6]): 1 | Toxic deaths (Plasmodium berghei [7]): 5 | Cures/no. of animals (Plasmodium cynomolgi [10]): 0 | Delta MST (Mus musculus [11]): 6

COc1cc(NC(C)CCCN)c2ncccc2c1 (stereo not given) [PRIMAQUINE]
Cures/no. of animals (Plasmodium cynomolgi [14]): 0 | Cures/no. of animals (Plasmodium cynomolgi [15]): 1 | Delta MST (Plasmodium berghei [16]): 4 | Delta MST (Mus musculus [17]): 5 | Toxic deaths (Mus musculus [18]): 5 | Toxic deaths (Mus musculus [5]): 2 | Toxic deaths (Plasmodium berghei [7]): 5 | Delta MST (Mus musculus [19]): 9.4 | Cures/no. of animals (Plasmodium cynomolgi [10]): 0

COc1cc(NC(C)CCCN)c2nccc(C)c2c1OCC1CCCCC1 (stereo not given)
Cures (Mus musculus [1]): 1 | Cures/no. of animals (Plasmodium cynomolgi [20]): 0 | Cures (Mus musculus [3]): 4 | Cures/no. of animals (Plasmodium cynomolgi [21]): 1 | Cures/no. of animals (Plasmodium cynomolgi [4]): 0 | Toxic deaths (Mus musculus [18]): 4 | Toxic deaths (Plasmodium berghei [7]): 5 | Cures/no. of animals (Plasmodium cynomolgi [8]): 2 | Cures (Plasmodium berghei [9]): 3 | Cures (Mus musculus [22]): 1 | Delta MST (Mus musculus [23]): 7.8 | Delta MST (Mus musculus [11]): 9.2

COc1cc(NC(C)CCCN)c2nccc(C)c2c1OC1CCCC1 (stereo not given)
Cures/no. of animals (Plasmodium cynomolgi [13]): 2 | Cures (Mus musculus [3]): 1 | Toxic deaths (Mus musculus [18]): 5 | Toxic deaths (Mus musculus [5]): 5 | Toxic deaths (Plasmodium berghei [7]): 5 | Cures/no. of animals (Plasmodium cynomolgi [8]): 2 | Cures/no. of animals (Plasmodium cynomolgi [24]): Toxic | Cures (Plasmodium berghei [9]): 2 | Cures/no. of animals (Plasmodium cynomolgi [10]): 0 | Cures (Mus musculus [22]): 1 | Delta MST (Mus musculus [23]): 6.9 | Delta MST (Mus musculus [11]): 6.1 | Delta MST (Mus musculus [25]): 6.9

CCCCCCCCCCOc1c(OC)cc(NC(C)CCCN)c2ncccc12 (stereo not given)
Cures/no. of animals (Plasmodium cynomolgi [26]): 0 | Delta MST (Plasmodium berghei [16]): 0.1 | Delta MST (Mus musculus [17]): 0.1 | Cures/no. of animals (Plasmodium cynomolgi [21]): 1 | Delta MST (Mus musculus [19]): 2.9 | Delta MST (Mus musculus [27]): 9.3 | Delta MST (Mus musculus [28]): 5.7 | Cures (Mus musculus [29]): 2

CCCCCCCCCCCCOc1c(OC)cc(NC(C)CCCN)c2nccc(C)c12 (stereo not given)
Cures/no. of animals (Plasmodium cynomolgi [26]): 0 | Delta MST (Plasmodium berghei [16]): 3.2 | Cures/no. of animals (Plasmodium cynomolgi [20]): 0 | Delta MST (Mus musculus [17]): 6.4 | Delta MST (Mus musculus [19]): 7.6 | Cures (Mus musculus [29]): 5 | Delta MST (Mus musculus [25]): 2 | Cures (Mus musculus [30]): 5 | Cures (Mus musculus [31]): 4

CCCCOCCOc1c(OC)cc(NC(C)CCCN)c2nccc(C)c12 (stereo not given)
Cures/no. of animals (Plasmodium cynomolgi [12]): 1 | Cures/no. of animals (Plasmodium cynomolgi [13]): 2 | Cures (Mus musculus [1]): 3 | Cures/no. of animals (Plasmodium cynomolgi [32]): 1 | Cures (Mus musculus [3]): 4 | Toxic deaths (Mus musculus [33]): 4 | Toxic deaths (Mus musculus [18]): 4 | Toxic deaths (Mus musculus [5]): 3 | Cures/no. of animals (Plasmodium cynomolgi [24]): Toxic | Cures (Plasmodium berghei [9]): 2 | Delta MST (Mus musculus [23]): 4.3 | Delta MST (Mus musculus [11]): 3.3

CCCCCCCCCOc1c(OC)cc(NC(C)CCCN)c2nccc(C)c12 (stereo not given)
Cures/no. of animals (Plasmodium cynomolgi [14]): 0 | Cures/no. of animals (Plasmodium cynomolgi [12]): 1 | Cures (Mus musculus [1]): 2 | Cures (Mus musculus [3]): 3 | Cures/no. of animals (Plasmodium cynomolgi [24]): Toxic | Cures (Plasmodium berghei [9]): 5 | Cures/no. of animals (Plasmodium cynomolgi [10]): 0 | Cures (Mus musculus [29]): 4 | Cures (Mus musculus [22]): 5 | Delta MST (Mus musculus [23]): 9.7 | Delta MST (Mus musculus [11]): 7.9 | Cures (Mus musculus [30]): 4 | Cures (Mus musculus [31]): 4

CCCCC(C)Oc1c(OC)cc(NC(C)CCCN)c2ncc(C)cc12 (stereo not given)
Cures/no. of animals (Plasmodium cynomolgi [12]): 1 | Cures (Mus musculus [3]): 2 | Toxic deaths (Mus musculus [18]): 5 | Toxic deaths (Mus musculus [5]): 5 | Toxic deaths (Plasmodium berghei [7]): 5 | Cures (Plasmodium berghei [9]): 3 | Cures (Mus musculus [22]): 1 | Delta MST (Mus musculus [25]): 6.1
